Laboratory results as given in ChEMBL document CHEMBL1153879, “Synthesis and pharmacokinetic evaluation of novel N-acyl-cordycepin derivatives with a normal alkyl chain” (Eur J Med Chem, 2009).

Key:
[1] = Cmax in C57BL/6 mouse at 0.5 umol/kg, po; type: ADME, organism-based; set-up: dose 0.5 umol/kg, route oral; conditions: in vivo
In short: (§1)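 Male C57BL/6 mice (20±2 g, 7 weeks old) received a single oral dose in 2% Tween-80 aqueous solution. Blood was extracted with MeOH or EtOAc, depending on the compound, and assayed by HPLC. Parameters were derived from the mean profiles (n=5).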

Mus musculus [2] = assay: AUC in C57BL/6 mouse at 0.5 umol/kg, po assessed as transformed cordycepin levels; type: ADME, organism-based, Plasma; conditions: in vivo, in the assay text read “500 umol/kg” for “0.5 umol/kg”; in short: as §1
[3] = AUC in C57BL/6 mouse at 0.5 umol/kg, po; type: ADME, organism-based; conditions: plasma; in short: as §1
[4] = Tmax in C57BL/6 mouse at 0.5 umol/kg, po; type: ADME, organism-based; conditions: in vivo; in short: as §1
Mus musculus [5] = assay: Half life in C57BL/6 mouse at 500 umol/kg, po assessed as transformed cordycepin levels; conditions: in vivo
[6] = Half life in C57BL/6 mouse at 0.5 umol/kg, po; type: ADME, organism-based; conditions: in vivo; in short: as §1
Mus musculus [7] = assay: Cmax in C57BL/6 mouse at 500 umol/kg, po assessed as transformed cordycepin levels; conditions: in vivo
Mus musculus [8] = assay: Tmax in C57BL/6 mouse at 0.5 umol/kg, po assessed as transformed cordycepin levels; type: ADME, organism-based; conditions: in vivo; in short: as §1
Mus musculus [9] = assay: Half life in C57BL/6 mouse at 0.5 umol/kg, po assessed as transformed cordycepin levels; type: ADME, organism-based; conditions: in vivo, in the assay text read “500 umol/kg” for “0.5 umol/kg”; in short: as §1

Row | SMILES | Cmax [1] [µM] | AUC (Mus musculus [2]) [µM·h] | AUC [3] [µM·h] | Tmax [4] [h] | t1/2 (Mus musculus [5]) [h] | half-life [6] [h] | Cmax (Mus musculus [7]) [µM] | Tmax (Mus musculus [8]) [h] | t1/2 (Mus musculus [9]) [h]
1 | CCCCCCCCCCCC(=O)Nc1ncnc2c1ncn2[C@@H]1O[C@H](CO)C[C@H]1O | 160 | 69.1 | 672 | 6 | 10.5 | 8.3 | 15 | 8 | 
2 | CCCCCCCCCCCCCCCCCC(=O)Nc1ncnc2c1ncn2[C@@H]1O[C@H](CO)C[C@H]1O | 22.1 | 3.7 | 32.5 | 8 |  | 8.6 | 2.2 | 10 | 10.8
3 | CCC(=O)Nc1ncnc2c1ncn2[C@@H]1O[C@H](CO)C[C@H]1O | 120 | 59.9 | 356 | 3 |  | 4.4 | 14.1 | 5 | 7.5
4 | Nc1ncnc2c1ncn2[C@@H]1O[C@H](CO)C[C@H]1O [CORDYCEPIN] | 10.1 | 19.2 | 19.2 | 1.5 |  | 2.1 | 10.1 | 1.5 | 2.1
5 | CCCCCCCC(=O)Nc1ncnc2c1ncn2[C@@H]1O[C@H](CO)C[C@H]1O | 310 | 83.7 | 1310 | 5 |  | 6.8 | 20.6 | 7 | 9.4
